Reference: publication PMC8256004 (ChemMedChem, 2020)

Tests used:
KPC-Kpn = assay: Micro-broth dilution MIC of cefepime in combination with inhibitor, KPC-Kpn; assay type: cell-based, Klebsiella pneumoniae; details: for MIC of cefepime (FEP) in combination with compound, KPC-Kpn: compound at constant 10 μg/mL, FEP 0.12 to 128 μg/mL
Summary of the method: (§1)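 CLSI broth microdilution. Cultures grown overnight in Mueller-Hinton broth, then diluted to a McFarland standard (OD600 0.224). Cefepime serially diluted from 128 to 0.12 μg/mL, with boronic acid test compound held constant at 10 μg/mL. Incubated overnight at 37 °C and MIC read the next day.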

KPC-2 β-lactamase = KPC-2 β-lactamase (Klebsiella pneumoniae, UniProt Q9F663); assay: Competition kinetics of KPC-2 inhibition with nitrocefin as substrate; assay type: biochemical
K. pneum blaKPC-2 = assay type: cell-based, Klebsiella pneumoniae; details: compound at constant 10 μg/mL; FEP 0.12 to 128 μg/mL
Summary of the method: as §1

Sequence of KPC-2 β-lactamase (Q9F663 25-293, looked up): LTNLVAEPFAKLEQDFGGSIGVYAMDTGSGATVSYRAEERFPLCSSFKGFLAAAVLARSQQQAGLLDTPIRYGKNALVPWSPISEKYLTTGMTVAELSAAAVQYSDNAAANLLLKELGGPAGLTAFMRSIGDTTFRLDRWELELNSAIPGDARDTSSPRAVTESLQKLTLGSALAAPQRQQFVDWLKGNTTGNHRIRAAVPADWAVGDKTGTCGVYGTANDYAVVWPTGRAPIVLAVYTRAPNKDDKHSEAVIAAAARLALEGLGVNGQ

| MIC (KPC-Kpn; Klebsiella pneumoniae, read-out: MIC of cefepime (FEP) alone, KPC-Kpn) | Ki (KPC-2 β-lactamase) | MIC of cefepime (FEP) in combination with compound, KPC-Kpn (KPC-Kpn) | MIC of cefepime (FEP) in combination with compound, K. pneum blaKPC-2 (K. pneum blaKPC-2) | Structure (SMILES) |
| --- | --- | --- | --- | --- |
| 32 µg/mL |  |  |  | CO/N=C(\C(=O)N[C@@H]1C(=O)N2C(C(=O)[O-])=C(C[N+]3(C)CCCC3)CS[C@H]12)c1csc(N)n1 [FEP, cefepime] |
|  | 20 ± 3 nM | 0.5 µg/mL | 1 µg/mL | O=C(O)C[C@@H]1CC[C@H](NC(=O)Cc2cccs2)B(O)O1 [vaborbactam] |
|  |  | < 0.12 µg/mL | < 0.12 µg/mL | NC(=O)[C@@H]1CC[C@@H]2CN1C(=O)N2OS(=O)(=O)O [avibactam] |
